In ChEMBL document CHEMBL1143741, “Sirtuin 2 inhibitors rescue alpha-synuclein-mediated toxicity in models of Parkinson's disease” (Science, 2007):
Calls of active or inactive are those of the source. No cut-off for these calls is given here.

Experiments:
[1] = biological target: T1, NAD-dependent protein deacetylase sirtuin-1 (Homo sapiens, UniProt Q96EB6); assay: Inhibition of human recombinant SIRT1 using fluorescent peptide substrate by fluorescent assay
T1 sequence (Q96EB6 whole entry): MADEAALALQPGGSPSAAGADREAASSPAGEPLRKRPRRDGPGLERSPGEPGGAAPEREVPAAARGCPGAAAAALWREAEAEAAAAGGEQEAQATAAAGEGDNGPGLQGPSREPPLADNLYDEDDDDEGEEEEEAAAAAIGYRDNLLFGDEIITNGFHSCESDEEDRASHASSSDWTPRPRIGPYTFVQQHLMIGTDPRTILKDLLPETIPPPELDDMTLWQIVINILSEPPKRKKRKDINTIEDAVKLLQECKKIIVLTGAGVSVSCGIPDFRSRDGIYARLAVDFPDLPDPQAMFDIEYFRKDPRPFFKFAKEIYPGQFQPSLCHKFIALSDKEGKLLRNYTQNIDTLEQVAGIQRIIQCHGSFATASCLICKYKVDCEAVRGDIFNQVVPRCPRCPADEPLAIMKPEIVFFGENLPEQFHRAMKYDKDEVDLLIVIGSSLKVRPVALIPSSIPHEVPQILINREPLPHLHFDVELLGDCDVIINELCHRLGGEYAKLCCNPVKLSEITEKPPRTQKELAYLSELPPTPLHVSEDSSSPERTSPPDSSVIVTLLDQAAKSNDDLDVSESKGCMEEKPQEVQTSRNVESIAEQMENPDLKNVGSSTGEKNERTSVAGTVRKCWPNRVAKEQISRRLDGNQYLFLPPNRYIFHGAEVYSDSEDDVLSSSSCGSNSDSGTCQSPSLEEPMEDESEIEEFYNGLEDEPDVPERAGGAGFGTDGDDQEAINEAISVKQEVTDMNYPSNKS
In short: (§1)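 Recombinant human SIRT1 or SIRT2 tested in an in vitro fluorometric deacetylation assay. Dose-response inhibition profiles were run, and IC50 was calculated from them.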

[2] = system: Midbrain; assay: Protection of dopaminergic cell death in rat embryo midbrain transduced with lentivirus encoding alphaSyn-A53T mutant assessed as tyrosine hydroxylase positive cells; format: functional, tissue-based
In short: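 Primary midbrain cultures transduced with α-SynA53T lentivirus (multiplicity of infection = 5) in the presence of vehicle (DMSO) or increasing compound concentrations. Untransduced DMSO-treated (0.2%, v/v) cells served as control. Stained for MAP2 and TH; viability = percentage of MAP2-positive cells also TH-positive. Means ± SEM, N > 3; one-way ANOVA with Dunnett's post hoc test versus α-SynA53T alone.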

[3] = system: Drosophila; assay: Protective effect against alphaSyn mediated toxicity in wild-type transgenic Drosophila expressing elav-GAL4; UAS-synWT assessed as rescue of dorsomedial neurons after drug administration for the first 20 days of adult life; format: functional, organism-based
In short: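 Transgenic α-Syn flies were fed compound at 250, 500 or 1000 μM, or DMSO, for the first 20 days of adult life. TH-positive dopamine neurons in the dorsomedial cluster were then assessed in 20-day-old flies. Significance was set at P < 0.01.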

[4] = biological target: T2, NAD-dependent protein deacetylase sirtuin-3, mitochondrial (Homo sapiens, UniProt Q9NTG7); assay: Inhibition of human recombinant SIRT3 using fluorescent peptide substrate by fluorescent assay
T2 sequence (Q9NTG7 whole entry): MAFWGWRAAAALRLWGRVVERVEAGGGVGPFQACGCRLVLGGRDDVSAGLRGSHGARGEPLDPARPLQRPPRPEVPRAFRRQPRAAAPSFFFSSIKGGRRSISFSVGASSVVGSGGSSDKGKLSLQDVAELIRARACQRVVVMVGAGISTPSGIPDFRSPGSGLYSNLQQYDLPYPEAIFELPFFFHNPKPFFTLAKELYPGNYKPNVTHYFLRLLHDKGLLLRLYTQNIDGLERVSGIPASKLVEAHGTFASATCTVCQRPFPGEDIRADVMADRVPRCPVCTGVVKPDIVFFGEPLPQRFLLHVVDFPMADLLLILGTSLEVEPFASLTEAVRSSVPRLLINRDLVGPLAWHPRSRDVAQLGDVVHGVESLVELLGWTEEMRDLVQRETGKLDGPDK

[5] = biological target: T3, NAD-dependent protein deacetylase sirtuin-2 (Homo sapiens, UniProt Q8IXJ6); assay: Inhibition of human recombinant SIRT2 using fluorescent peptide substrate by fluorescent assay; in short: as §1
T3 sequence (Q8IXJ6 whole entry): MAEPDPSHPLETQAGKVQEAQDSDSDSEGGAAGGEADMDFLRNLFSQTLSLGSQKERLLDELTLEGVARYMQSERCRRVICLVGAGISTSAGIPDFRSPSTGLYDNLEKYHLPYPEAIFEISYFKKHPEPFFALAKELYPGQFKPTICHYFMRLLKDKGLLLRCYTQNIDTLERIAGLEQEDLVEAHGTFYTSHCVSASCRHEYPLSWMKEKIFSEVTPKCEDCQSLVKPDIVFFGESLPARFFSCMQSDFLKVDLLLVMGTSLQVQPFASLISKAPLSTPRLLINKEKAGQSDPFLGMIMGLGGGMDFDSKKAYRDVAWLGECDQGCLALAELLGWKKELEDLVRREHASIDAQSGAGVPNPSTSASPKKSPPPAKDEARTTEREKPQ

Row | Compound | IC50 [1] [µM] | Activity [2] | Activity [3] | IC50 [4] [µM] | IC50 [5] [µM]
1 | N#C/C(=C\c1ccc(-c2cc(Cl)ccc2Cl)o1)C(=O)Nc1cccc2ncccc12 | > 50 | Active | Dose-dependent effect | – | –
2 | N#C/C(=C\c1ccc(-c2cc(Cl)ccc2Cl)o1)C(=O)Nc1cccc2cccnc12 | – | – | – | > 5 | > 50
3 | N#C/C(=C\c1ccc(-c2cccc(Cl)c2Cl)o1)C(=O)Nc1cccc2ncccc12 | > 50 | – | – | > 50 | > 10
4 | N#C/C(=C\c1ccc(-c2ccccc2Cl)o1)C(=O)Nc1cccc2cccnc12 | – | – | – | > 50 | > 50
5 | N#C/C(=C\c1ccc(-c2cccc(C(F)(F)F)c2)o1)C(=O)Nc1cccc2ncccc12 | > 50 | – | – | > 50 | 6
6 | O=C(c1ccc(Cl)cc1)N1CCN(c2ccc([N+](=O)[O-])c3ncccc23)CC1 | > 50 | Active | – | > 50 | 35
7 | N#C/C(=C\c1ccc(-c2cccc(C(F)(F)F)c2)o1)C(=O)Nc1cccc2cccnc12 | > 50 | – | – | > 50 | > 50
8 | N#C/C(=C\c1ccc(-c2cccc(Cl)c2Cl)o1)C(=O)Nc1cccc2cccnc12 | > 50 | – | – | > 50 | > 50
9 | N#C/C(=C\c1ccc(-c2ccccc2Cl)o1)C(=O)Nc1cccc2ncccc12 | – | – | – | > 50 | 5.5
